pPAFAH FP inh = inhibitors of human plasma PAF acetylhydrolase (pPAFAH); Q13093; recombinant pPAFAH, FP-rhodamine probe fluorescence polarization; inhibition, % at 3.39 µM; 330,000 tested, 1.5% active;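 active means inhibition above the mean inhibition across the screen plus 3 SD, cut at about 25% in these data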;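 further: inhibitors block binding of the rhodamine activity-based probe so polarization drops; 0% = enzyme with DMSO and 100% = wells lacking pPAFAH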
PAFAH1B2 FP inh = inhibitors of human PAFAH1B2 | recombinant PAFAH1B2, FP-rhodamine activity probe, fluorescence polarization | P68402 | inhibition, % at 3.39 µM | AID 492953 | 340,000 tested, 1.2% active;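 active means inhibition above the mean of all tested compounds plus 3 SD, cut at about 24% in these data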;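 further: 0% = enzyme with DMSO and 100% = wells lacking PAFAH1B2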
Target sequence (P68402 whole entry, looked up): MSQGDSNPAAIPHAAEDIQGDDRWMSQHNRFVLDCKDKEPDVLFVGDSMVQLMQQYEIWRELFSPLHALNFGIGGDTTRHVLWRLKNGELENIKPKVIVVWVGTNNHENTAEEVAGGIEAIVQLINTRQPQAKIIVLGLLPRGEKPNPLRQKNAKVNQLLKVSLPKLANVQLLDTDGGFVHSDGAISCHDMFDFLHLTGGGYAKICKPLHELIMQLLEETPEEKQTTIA
PAFAH2 FP inh = inhibitors of human PAFAH2 | Q99487 | recombinant PAFAH2, FP-rhodamine activity probe, fluorescence polarization | inhibition, % at 3.39 µM | 340,000 tested, 0.99% active;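 active means inhibition above the mean over all tested compounds plus 3 SD, cut at about 30% in these data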;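 further: inhibitors block probe labeling of enzyme so polarization drops; 0% = enzyme with DMSO and 100% = wells lacking PAFAH2 protein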
RBBP9 inh = inhibitors of human serine hydrolase RBBP9; AID 1515; 220,000 tested, 0.2% active; recombinant RBBP9, FP-Rh probe fluorescence polarization; inhibition, % at 7.94 µM; O75884;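 active means inhibition above the campaign mean of all tested compounds plus 3 SD, cut at about 14% in these data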;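 further: plate controls were DMSO wells with RBBP9 for no effect and wells lacking RBBP9 protein for full effect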
Target sequence (O75884 whole entry, looked up): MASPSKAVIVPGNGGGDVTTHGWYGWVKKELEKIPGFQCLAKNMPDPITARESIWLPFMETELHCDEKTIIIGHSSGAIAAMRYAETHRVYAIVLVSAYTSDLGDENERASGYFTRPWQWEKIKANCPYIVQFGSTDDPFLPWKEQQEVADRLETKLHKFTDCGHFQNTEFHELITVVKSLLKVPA
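System: RBBP9 protein | Quantity: 2.5 µM RBBP9 dispensing solution, before mixing | Reagent: FP-Rh probe, 375 nM dispensing solution | Timing: Enzyme-compound preincubation 30 min, then probe labeling 45 min, 25 °C | Measured by: Fluorescence polarization | Read-out: % inhibition | Replication: One well per compound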
PAFAH1B3 inh = inhibitors of human PAFAH1B3; recombinant PAFAH1B3, FP-rhodamine probe, fluorescence polarization; inhibition, % at 3.39 µM; 340,000 tested, 0.28% active;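 active means inhibition above the screen-wide average of all tested compounds plus 3 SD, cut at about 25% in these data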;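 further: 0% = enzyme with DMSO only and 100% = wells lacking PAFAH1B3 protein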
Target sequence (Q15102 whole entry, looked up): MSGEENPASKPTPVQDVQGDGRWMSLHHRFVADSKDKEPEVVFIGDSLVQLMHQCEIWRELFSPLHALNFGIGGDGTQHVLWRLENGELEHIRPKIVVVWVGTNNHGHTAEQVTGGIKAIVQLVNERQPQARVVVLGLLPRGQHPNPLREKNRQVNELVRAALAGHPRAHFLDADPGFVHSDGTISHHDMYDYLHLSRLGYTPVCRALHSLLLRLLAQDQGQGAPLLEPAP
Numbers without * were called inactive; · = no result shown. Compounds with a hit are over-represented: about 2.7% of the library has one in this group of screens.

SMILES | pPAFAH FP inh | PAFAH1B2 FP inh | PAFAH2 FP inh | RBBP9 inh | PAFAH1B3 inh
S=C1NCCOCCNC(=S)NCCOCCOCCN1 | 25.5* | -2.8 | 5.6 | -3.4 | 0.1
NC(=O)NC(=O)COC(=O)c1ccc(OC(F)(F)F)cc1 | 3.5 | 0.4 | 4.9 | -3.1 | 5.7
O=C(Nc1ccccc1O)c1nc(Cl)ccc1Cl | 0.1 | 5.5 | -3.1 | -5.5 | 4.8
CCN(CCO)c1nc(SC)nc2c1sc1nc(-c3ccco3)c3c(c12)CCC3 | 31.9* | -0.7 | -0.2 | -4.3 | -3.1
Cc1cc(=O)oc2c3c(cc(OCC(=O)NCC(=O)N[C@H](C(=O)O)C(C)C)c12)OC(C)(C)CC3 | 12.7 | 2.7 | 14.2 | · | 10.9
COc1ccc(CNC(=O)CSc2nc3ccc(C)cc3[nH]2)cc1 | 9.6 | 29.2* | -8.2 | · | -2.7
CSc1ccccc1NC(=O)COC(=O)c1ccccc1O | 3.3 | 0.0 | 4.5 | 2.5 | 1.5
Cc1cccc2sc(N(CCN(C)C)C(=O)C3CCN(S(=O)(=O)c4cccs4)CC3)nc12 | -0.2 | 4.9 | -1.6 | · | 6.0
Cc1ccc(C(=O)NC(=S)NNC(=O)c2ccccc2O)cc1 | 11.2 | 8.2 | 18.5 | · | 9.8
Cc1cccc(N2CCN(C(=O)C3CCN(S(=O)(=O)c4c(C)noc4C)CC3)CC2)c1C | 5.2 | -5.0 | -3.9 | · | -1.4
CCN(Cc1ccccc1)C(=O)c1cc2cc(OC)c(OC)cc2[nH]1 | 32.9* | 5.2 | 0.7 | · | 2.3
CC(C(=O)O)N1C(=O)C2C3CC(C2C1=O)C1C(c2ccccc2)c2sc(=O)[nH]c2SC31 (stereo unspecified) | 1.2 | 55.3* | 3.0 | -8.1 | 1.1
O=C(Nc1ccc(-n2ccc(C(F)(F)F)n2)cc1)Nc1cccc(Cl)c1 | -26.4 | -8.3 | -23.2 | -77.6 | -30.2
CC(C)(C)C(=O)NC(=S)Nc1cc(C(F)(F)F)ccc1N1CCOCC1 | 32.9* | 6.8 | 4.4 | -6.4 | 12.7
Cc1ccc2nc(-c3ccc(-c4cccc(Cl)c4)cc3)c(NCc3ccccc3)n2c1 | 12.8 | 5.2 | 24.1 | · | 4.7
CCC1=NNc2cccc3c(OC)ccc1c23 | 48.4* | · | · | 3.5 | ·
Cc1[nH]c(N=Nc2ccccc2)nc1N=Nc1ccccc1 | 25.4* | 4.2 | -2.5 | -2.3 | 3.5
O=C1C=C(NCc2ccc(Cl)cc2)CC(c2ccco2)C1 (stereo unspecified) | 11.0 | 29.1* | 10.9 | 0.8 | 12.1
CCOc1ccc(N(CC(=O)NCCSCc2ccccc2)S(=O)(=O)c2ccccc2)cc1 | 27.8* | 2.6 | 0.5 | · | -3.3
COc1cc(C)c(/C=C/C(C)=C/C=C/C(C)=C/C(=O)O)c(C)c1C | 29.0* | 1.1 | 17.4 | · | 3.3
N#Cc1c(Nc2ccccc2)c(/C=N/NCCO)c[nH]c1=O | 26.4* | -4.6 | 1.0 | -3.6 | 0.3
O=C(O)c1cccc(NC2=C(N3CCOCC3)C(=O)c3ccccc3C2=O)c1 | -3.0 | 4.9 | 17.7 | 8.4 | 23.9
COc1cccc(C(=O)OCC(=O)Nc2sc3c(c2C(N)=O)CCC3)c1O | 28.1* | 3.9 | 19.4 | · | 5.0
CC1=CC(=C(C#N)C#N)C=C(C)N1CCN1CCNCC1 | -3.3 | 3.4 | 4.8 | -8.2 | 2.7
CCN(CC)c1nc2c3c(nc4c(c3c1C#N)CC(=O)N4c1ccc(Cl)cc1)NC(C)=N2 | 63.7* | 15.3 | 15.5 | 3.4 | 13.7
SMILES | pPAFAH FP inh | PAFAH1B2 FP inh | PAFAH2 FP inh | RBBP9 inh | PAFAH1B3 inh
Cc1ccc(C(=O)NNC(=O)c2ccc3ccccc3c2O)cc1 | 15.5 | 0.8 | -0.4 | · | 5.7
CN(C)c1ccc(C(=O)N2CCCC(CCC(=O)N3CCN(c4ccccn4)CC3)C2)cc1 (stereo unspecified) | 26.3* | 4.2 | 1.8 | · | 5.3
COc1cccc(/C=N/NC(=O)c2ccc3nc[nH]c3c2)c1O | 8.3 | 5.6 | 0.9 | -4.1 | 2.9
Cc1ccc(S(=O)(=O)N2[C@@H](c3cccc(Cl)c3)C(C(=O)O)=CC[C@H]2c2cccs2)cc1 | -4.0 | 26.7* | 7.3 | · | 7.0
C=CCSC1=N/C(=C\c2sccc2C)C(=O)S1 | 1.1 | -0.5 | 7.2 | -1.4 | 5.1
Cc1cc(C)c(NC(=O)CSc2nccn2C)c(C)c1 | 3.0 | -6.1 | -2.9 | -4.3 | -4.8
O=C(O)CCCN1C(=O)C2C3CC(C2C1=O)C1C(c2ccccc2)c2sc(=O)[nH]c2SC31 (stereo unspecified) | 4.1 | 81.1* | -3.3 | 2.9 | 2.0
CC(=O)N1N=C(c2ccc(C)cc2)OC1c1ccc(Br)cc1 (stereo unspecified) | 2.5 | 8.1 | 4.9 | -2.1 | -2.5
Cc1cc(C)c2c(=O)n(CC(=O)N3CCC(Cc4ccccc4)CC3)sc2n1 | · | · | · | -2.3 | ·
COc1ccc2oc(=O)c(/C(C)=N/Nc3nc(-c4cc(C)ccc4C)cs3)cc2c1 | 5.0 | 3.2 | 2.4 | -13.9 | -1.2
O=C(O)C(c1ccccc1)N1C(=O)/C(=C\c2ccc(-c3ccccc3Cl)o2)SC1=S (stereo unspecified) | 62.8* | 7.9 | 45.4* | · | 1.9
Cc1nc2scc(-c3ccco3)c2c(=O)n1/N=C/N(C)C | -0.2 | 3.0 | 3.4 | -5.0 | 2.1
CCN(CC)S(=O)(=O)c1ccc(C(=O)OCC(=O)NC2CCCC2)cc1 | 14.8 | 6.1 | 5.3 | · | 12.3
c1ccc(CSc2nnc(-c3ccco3)o2)cc1 | -2.6 | 5.0 | 4.6 | -4.5 | 1.9
COc1cc(C2(c3ccc(O)c(OC)c3)C(=O)N(C)c3ccc(Br)cc32)ccc1O | 4.7 | 4.3 | 2.3 | · | 13.0
CC(=O)c1sc(NC(=O)C2(F)C(F)(F)C(F)(F)C(F)(F)C(F)(F)C2(F)F)nc1C | 1.4 | 38.9* | 27.5 | -10.6 | 4.1
O=C(CCN1C(=O)c2ccccc2S1(=O)=O)Nc1cccc(F)c1 | 1.3 | 1.6 | -6.5 | · | 1.5
N#Cc1c(N)sc(=S)c2c1CCN(Cc1ccccc1)C2 | 40.4* | · | · | · | ·
CCCCn1c(O)c(/C=C/C=C/C=Nc2ccccc2)sc1=S | 29.7* | -9.1 | 2.1 | -13.4 | -10.9
Cc1ccc(NS(=O)(=O)c2ccc(C(=O)NCCCN3CCCC3=O)cc2)cc1C | 30.9* | 1.2 | 6.0 | · | 0.9
COc1ccc([C@H]2CC(=O)C=C(c3cccc4c3Oc3ccccc3S4)C2)cc1 | 5.6 | 2.6 | 0.9 | · | 8.5
Cc1ccc(S(=O)(=O)N2CCN(C(=S)NCCc3ccccc3)CC2)cc1 | 0.4 | 44.9* | 2.2 | -5.3 | 9.8
O=C(COC(=O)c1ccc(CNS(=O)(=O)c2ccc(F)c(Cl)c2)cc1)NC1CCCCCCC1 | 7.2 | -5.0 | 0.9 | -9.6 | -7.9
Cc1ccc(S(=O)(=O)Nc2ccccc2C(=O)Nc2nc(-c3ccc(F)cc3)cs2)cc1 | 24.9* | 2.3 | 0.0 | -21.2 | -1.6
CN(C)CCNC(=O)c1ccc(-c2nn(C)c(=O)c3ccccc23)cc1 | 1.1 | -1.1 | -2.0 | -8.2 | 4.6
NNC(=S)NC1CCCCCCCCCCC1 | 7.8 | 55.1* | 6.4 | -9.5 | -2.9
Cc1ccc(C(=O)CCC(=O)N2CCN(C(=O)c3ccco3)CC2)cc1 | 2.2 | 4.2 | 5.9 | -7.6 | -0.7
CCCNS(=O)(=O)c1ccc(N2CCCC2=O)c([N+](=O)[O-])c1 | -0.9 | 2.7 | 2.3 | -2.1 | 5.5
CC(=O)Nc1ccc2c(c1)nc1n2CCN(C2CCCCC2)C1 | · | 2.6 | 2.3 | -8.6 | 5.2

Source: PubChem BioAssay
